Published values of several laboratories.
Protocols differ between the studies behind these lines. Values after ≈ are worked out from the molar mass of the structure shown.
Organism: Mycobacterium tuberculosis
Effect on: microbial growth

| Compound | assay | test system | conditions | measurement | value |
| --- | --- | --- | --- | --- | --- |
| CC(c1cccnc1)n1c(=S)[nH]c2cc(CO)c(Cl)cc2c1=O (stereo not shown) | – | H37RV | – | MIC90 | > 100 µM |
| Clc1cccc(CCOc2cc(-c3ccccn3)nc3ncnn23)c1 | – | H37RV | – | MIC | > 100 µM |
| CCCCCCC#Cc1cncc(-c2nnc(SCc3cc([N+](=O)[O-])cc([N+](=O)[O-])c3)n2C2CCNCC2)c1 | resazurin | ERDMAN | – | IC50 | 2.6 µM |
| NNC(=O)c1ccncc1 | resazurin | – | 21 days | MIC | 0.5 µg/mL |
| CC(C)(O)c1ccc(OCCc2cccc(F)c2)c(C(N)=O)c1 | – | – | – | IC50 | 2.7 µM |
| O=[N+]([O-])c1cn2c(n1)OC[C@@H](OCc1ccc(OC(F)(F)F)cc1)C2 | – | H37RV | – | MIC | 0.31 µM |
| C[C@H](N)C(=O)OCc1cc2[nH]c(=S)n(Cc3cncnc3)c(=O)c2cc1Cl | – | H37RV | – | MIC90 | 4.22 µM |
| Nc1c(C(=O)NCc2ccccc2)sc2nc(-c3ccccc3)ccc12 | – | H37RV | – | IC50 | 42 µM |
| CCCCCCC#Cc1cncc(-c2nnc(SCc3cc([N+](=O)[O-])cc([N+](=O)[O-])c3)n2CCO)c1 | resazurin | ERDMAN | – | IC50 | 1.4 µM |
| Cc1ccc(CCNc2cc(-c3nccs3)nc3nncn23)cc1 | – | H37RV | – | MIC | 32 µM |
| COC(=O)OCc1cc2[nH]c(=S)n(Cc3cncnc3)c(=O)c2cc1Cl | – | H37RV | – | MIC90 | 1.84 µM |
| Cc1ccc(-c2cc(NCCc3ccc(F)cc3)n3cnnc3n2)o1 | – | H37RV | – | MIC | 19 µM |
| COc1ccc(-c2cc(C(F)(F)F)c3c(N)c(C(=O)Nc4ccc(C)cc4C)sc3n2)cc1 | – | H37RV | – | IC50 | > 100 µM |
| NC(=O)c1cncc(Cn2c(=S)[nH]c3ccc(Cl)cc3c2=O)c1 | – | H37RV | – | MIC90 | 63 µM |
| Nc1c(C(=O)N2CCOCC2)sc2nc(-c3ccccc3)ccc12 | – | H37RV | – | IC50 | 46 µM |
| CC(=O)c1ccc(OCCc2cccc(F)c2)c(C(N)=O)c1 | – | – | – | IC50 | 1.3 µM |
| Clc1ccc(CCNc2cc(-c3ccco3)nc3nncn23)cc1 | – | H37RV | – | MIC | 4.8 µM |
| CNC(=O)c1cc(C(F)F)ccc1OCCc1cccc(F)c1 | – | – | – | IC50 | 0.73 µM |
| CN(C)Cc1cc2[nH]c(=S)n(Cc3cccnc3)c(=O)c2cc1Cl | – | H37RV | – | MIC90 | > 100 µM |
| Cc1ccc(CCNc2cc(-c3ccc(C)o3)nc3nncn23)cc1 | – | H37RV | – | MIC | 0.36 µM |
| Nc1c(C(=O)Nc2ccccc2C(F)(F)F)sc2nc(-c3ccccc3)cc(C(F)(F)F)c12 | – | H37RV | – | IC50 | > 100 µM |
| CC[C@@H](CO)NCCN[C@@H](CC)CO | resazurin | H37RV | 21 days | MIC | 0.25 µg/mL |

| Compound | assay | test system | conditions | measurement | value |
| --- | --- | --- | --- | --- | --- |
| NCC[C@H](O)C(=O)N[C@@H]1C[C@H](N)[C@@H](O[C@H]2O[C@H](CN)[C@@H](O)[C@H](O)[C@H]2O)[C@H](O)[C@H]1O[C@H]1O[C@H](CO)[C@@H](O)[C@H](N)[C@H]1O | – | – | – | MIC50 | 0.25 µg/mL (≈ 0.427 µM) |
| COc1ccc(-c2cc(C(F)(F)F)c3c(N)c(C(=O)N4CCCC4)sc3n2)cc1 | – | H37RV | – | IC50 | > 50 µM |
| CCCCCCC#Cc1cncc(-c2nnc(SCc3cc([N+](=O)[O-])cc([N+](=O)[O-])c3)n2CCCN)c1 | resazurin | ERDMAN | – | IC50 | 3.2 µM |
| Cc1cccc(NC(=O)c2sc3nc(-c4cccs4)cc(C(F)(F)F)c3c2N)c1C | – | H37RV | – | IC50 | > 100 µM |
| CO[C@H]1/C=C/O[C@@]2(C)Oc3c(C)c(O)c4c(O)c(c(/C=N/N5CCN(C)CC5)c(O)c4c3C2=O)NC(=O)/C(C)=C\C=C\[C@H](C)[C@H](O)[C@@H](C)[C@@H](O)[C@@H](C)[C@H](OC(C)=O)[C@@H]1C | – | H37RA | – | MIC90 | 0.01 µM |
| COc1ccc(-c2cc(C(F)(F)F)c3c(N)c(C(=O)Nc4cc(C)ccc4C)sc3n2)cc1 | – | H37RV | – | IC50 | > 100 µM |
| COc1ccc(CCNc2cc(-c3ccccn3)nc3cc(C4CC4)nn23)cc1 | – | H37RV | – | MIC | 42 µM |
| O=c1c2cc(Cl)ccc2[nH]c(=S)n1Cc1ccc(-n2cccn2)nc1 | – | H37RV | – | MIC90 | > 100 µM |
| CO[C@H]1/C=C/O[C@@]2(C)Oc3c(C)c(O)c4c(O)c(c(/C=N/N5CCN(C)CC5)c(O)c4c3C2=O)NC(=O)/C(C)=C\C=C\[C@H](C)[C@H](O)[C@@H](C)[C@@H](O)[C@@H](C)[C@H](OC(C)=O)[C@@H]1C | – | H37RV | – | MIC90 | 0.12 µg/mL |
| FC(F)(F)c1ccc(CCNc2cc(-c3cccs3)nc3nncn23)cc1 | – | H37RV | – | IC90 | 0.31 µM |
| NNC(=O)c1ccncc1 | – | H37RV | – | MIC90 | 0.81 µg/mL |
| CCCCCCC#Cc1cncc(-c2nnc(SCc3cc(C(F)(F)F)cc(C(F)(F)F)c3)n2CCCN)c1 | resazurin | ERDMAN | – | IC50 | 3.1 µM |
| CCc1cc(=O)c2c(OCC(O)CNC(C)C)c3ccoc3c(OC)c2o1 (stereo not shown) | resazurin | – | 21 days | MIC | 16 µg/mL |
| CCCCCCC#Cc1cncc(-c2nnc(SCc3cc(=O)[nH]c4ccccc34)n2C)c1 | resazurin | ERDMAN | – | IC50 | > 200 µM |
| O=C(OCc1cc2[nH]c(=S)n(Cc3cncnc3)c(=O)c2cc1Cl)Oc1ccccc1 | – | H37RV | – | MIC90 | 1.94 µM |
| CCCCCCC#Cc1cncc(-c2nnc(SCc3ccc([N+](=O)[O-])o3)n2CCCN)c1 | resazurin | ERDMAN | – | IC50 | 12 µM |
| COc1ccc(CCNc2cc(-c3ccccn3)nc3nncn23)cc1 | – | H37RV | – | MIC | 0.39 µM |
| CCCCCCC#Cc1cncc(-c2nnc(SC[C@H]3O[C@@H](n4ccc(=O)[nH]c4=O)[C@H](O)[C@@H]3O)n2CCCN)c1 | resazurin | ERDMAN | – | IC50 | > 200 µM |
| CCc1cc(=O)c2c(OCC(O)CN3CCCCC3)c3ccoc3c(OC)c2o1 (stereo not shown) | resazurin | H37RV | 21 days | MIC | 64 µg/mL |
| CN(C)C(=O)OCc1cc2[nH]c(=S)n(Cc3cncnc3)c(=O)c2cc1Cl | – | H37RV | – | MIC90 | > 100 µM |
| Nc1c(C(=O)NCc2ccc(F)cc2)sc2ncccc12 | – | H37RV | – | IC50 | > 100 µM |
